For 1 molecule, Activity results are on record in ChEMBL document CHEMBL1157912, “Impact of nature and length of linker incorporated in agonists on toll-like receptor 9-mediated immune responses” (J Med Chem, 2010).

Activity calls are given as the source filed them. The rule behind the calls is not given here.

The target in experiment [1] is T1, Toll-like receptor 9 (Homo sapiens) (UniProt Q9NR96).
T1 sequence (whole entry): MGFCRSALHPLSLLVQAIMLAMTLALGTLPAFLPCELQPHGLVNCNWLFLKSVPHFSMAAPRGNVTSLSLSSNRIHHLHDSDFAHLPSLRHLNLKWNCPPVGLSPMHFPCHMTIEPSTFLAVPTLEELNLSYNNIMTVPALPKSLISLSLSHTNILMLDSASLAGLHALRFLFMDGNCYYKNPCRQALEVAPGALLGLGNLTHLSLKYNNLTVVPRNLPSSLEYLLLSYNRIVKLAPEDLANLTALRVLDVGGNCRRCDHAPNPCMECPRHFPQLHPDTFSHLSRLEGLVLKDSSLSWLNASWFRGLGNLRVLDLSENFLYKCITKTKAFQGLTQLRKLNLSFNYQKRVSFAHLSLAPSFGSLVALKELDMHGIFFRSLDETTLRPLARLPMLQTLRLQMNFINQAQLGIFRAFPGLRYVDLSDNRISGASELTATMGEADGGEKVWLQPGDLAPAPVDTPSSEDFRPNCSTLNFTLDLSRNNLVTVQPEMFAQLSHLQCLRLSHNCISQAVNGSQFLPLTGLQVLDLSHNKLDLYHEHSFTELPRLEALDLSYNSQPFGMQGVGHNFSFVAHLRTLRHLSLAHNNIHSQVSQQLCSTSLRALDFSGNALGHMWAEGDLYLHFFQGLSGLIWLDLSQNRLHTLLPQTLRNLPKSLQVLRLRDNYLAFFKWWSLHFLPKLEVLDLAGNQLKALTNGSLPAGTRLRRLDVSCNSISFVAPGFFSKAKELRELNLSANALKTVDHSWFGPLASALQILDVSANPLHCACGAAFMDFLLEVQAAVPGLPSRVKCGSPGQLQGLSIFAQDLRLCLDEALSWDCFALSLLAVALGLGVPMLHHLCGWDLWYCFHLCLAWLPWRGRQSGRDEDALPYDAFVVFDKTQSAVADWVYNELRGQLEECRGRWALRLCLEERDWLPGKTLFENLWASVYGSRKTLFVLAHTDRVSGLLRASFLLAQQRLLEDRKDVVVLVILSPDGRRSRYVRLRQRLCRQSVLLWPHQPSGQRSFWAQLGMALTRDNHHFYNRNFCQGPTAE
Put plainly: Induction of TLR9-mediated immune stimulation in human PBMC assessed as IL1Ralpha production at 2 ug/ml after 24 hrs by luminex multiplex assay (RVb = 0.12 +/- 0.03 ng/ml).

The target in experiment [2] is T1, Toll-like receptor 9 (Homo sapiens). Put plainly: Induction of TLR9-mediated immune stimulation in human PBMC assessed as IL1Ralpha production at 10 ug/ml after 24 hrs by luminex multiplex assay (RVb = 0.12 +/- 0.03 ng/ml).
Experiment [3] shares this target. Put plainly: Induction of TLR9-mediated immune stimulation in human PBMC assessed as IL2R production at 2 ug/ml after 24 hrs by luminex multiplex assay (RVb = 0.02 +/- 0.01 ng/ml).
For experiment [4] the target is unchanged. Put plainly: Induction of TLR9-mediated immune stimulation in human PBMC assessed as IL2R production at 10 ug/ml after 24 hrs by luminex multiplex assay (RVb = 0.02 +/- 0.01 ng/ml).
The target is the same in experiment [5]. Put plainly: Induction of TLR9-mediated immune stimulation in human PBMC assessed as IL6 production at 2 ug/ml after 24 hrs by luminex multiplex assay (RVb = 0.01 ng/ml).
The target is the same in experiment [6]. Put plainly: Induction of TLR9-mediated immune stimulation in human PBMC assessed as IL6 production at 10 ug/ml after 24 hrs by luminex multiplex assay (RVb = 0.01 ng/ml).
The target is the same in experiment [7]. Put plainly: Induction of TLR9-mediated immune stimulation in human PBMC assessed as IL12 production at 10 ug/ml after 24 hrs by luminex multiplex assay (RVb = 0.00 ng/ml).
For experiment [8] the target is unchanged. Put plainly: Induction of TLR9-mediated immune stimulation in human PBMC assessed as MIP1alpha production at 2 ug/ml after 24 hrs by luminex multiplex assay (RVb = 0.01 ng/ml).
The target is the same in experiment [9]. Put plainly: Induction of TLR9-mediated immune stimulation in human PBMC assessed as MIP1beta production at 10 ug/ml after 24 hrs by luminex multiplex assay (RVb = 0.03 +/- 0.02 ng/ml).
For experiment [10] the target is unchanged. Put plainly: Induction of TLR9-mediated immune stimulation in human PBMC assessed as IP10 production at 2 ug/ml after 24 hrs by luminex multiplex assay (RVb = 0.00 ng/ml).
Experiment [11] has the same target. Put plainly: Induction of TLR9-mediated immune stimulation in human PBMC assessed as MCP1 production at 2 ug/ml after 24 hrs by luminex multiplex assay (RVb = 0.08 +/- 0.02 ng/ml).
The target is the same in experiment [12]. Put plainly: Induction of TLR9-mediated immune stimulation in human PBMC assessed as MCP1 production at 10 ug/ml after 24 hrs by luminex multiplex assay (RVb = 0.08 +/- 0.02 ng/ml).
The target is the same in experiment [13]. Put plainly: Induction of TLR9-mediated human B cell proliferation assessed as [3H]thymidine uptake after 56 hrs by scintillation counting. The method, boiled down: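 B cells were purified from human PBMCs (healthy volunteers), about 1 × 10⁵ cells, and stimulated with various agonist concentrations for 56 h. Cells were then pulsed with 0.75 μCi [³H]-thymidine and harvested 16 h later. Incorporation was counted by scintillation and reported as cpm.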

Experiment [14] has as its system Mus musculus. Put plainly: Immunostimulatory activity in C57BL/6 mouse assessed as increase in serum IL12 level at 1 mg/kg, sc after 2 hrs by ELISA. The format is functional, organism-based. Also noted: dose 1 mg/kg. The method, boiled down: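 Female C57BL/6 mice (n=3) received a single subcutaneous agonist dose of 1 mg/kg. Blood was taken by retro-orbital bleeding 2 h later, and serum IL-12 was measured by sandwich ELISA. Values are the mean of three mice ± SD.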

Consider `Cc1cn([C@H]2C[C@H](O[C@@H]3C[C@@H](O)C[C@@H](OP(=O)(S)O[C@H]4C[C@H](n5cc(C)c(=O)[nH]c5=O)O[C@@H]4COP(=O)(S)O[C@H]4[C@@H](O)[C@H](n5ccc(N)nc5=O)O[C@@H]4COP(=O)(S)O[C@H]4C[C@H](n5cc(C)c(=O)[nH]c5=O)O[C@@H]4COP(=O)(S)O[C@H]4C[C@H](n5cc(C)c(=O)[nH]c5=O)O[C@@H]4COP(=O)(S)O[C@H]4C[C@H](n5ccc6c(=O)[nH]c(N)nc65)O[C@@H]4COP(=O)(S)O[C@H]4[C@@H](O)[C@H](n5ccc(N)nc5=O)O[C@@H]4COP(=O)(S)O[C@H]4C[C@H](n5cc(C)c(=O)[nH]c5=O)O[C@@H]4COP(=O)(S)O[C@H]4[C@@H](O)[C@H](n5cnc6c(=O)[nH]c(N)nc65)O[C@@H]4COP(=O)(S)O[C@H]4C[C@H](n5cc(C)c(=O)[nH]c5=O)O[C@@H]4COP(=O)(S)O[C@H]4[C@@H](O)[C@H](n5ccc(N)nc5=O)O[C@@H]4COP(=O)(S)O[C@H]4C[C@H](n5cc(C)c(=O)[nH]c5=O)O[C@@H]4CO)C3)[C@@H](COP(=O)(S)O[C@H]3[C@@H](O)[C@H](n4ccc(N)nc4=O)O[C@@H]3COP(=O)(S)O[C@H]3C[C@H](n4cc(C)c(=O)[nH]c4=O)O[C@@H]3COP(=O)(S)O[C@H]3C[C@H](n4cc(C)c(=O)[nH]c4=O)O[C@@H]3COP(=O)(S)O[C@H]3C[C@H](n4ccc5c(=O)[nH]c(N)nc54)O[C@@H]3COP(=O)(S)O[C@H]3[C@@H](O)[C@H](n4ccc(N)nc4=O)O[C@@H]3COP(=O)(S)O[C@H]3C[C@H](n4cc(C)c(=O)[nH]c4=O)O[C@@H]3COP(=O)(S)O[C@H]3[C@@H](O)[C@H](n4cnc5c(=O)[nH]c(N)nc54)O[C@@H]3COP(=O)(S)O[C@H]3C[C@H](n4cc(C)c(=O)[nH]c4=O)O[C@@H]3COP(=O)(S)O[C@H]3[C@@H](O)[C@H](n4ccc(N)nc4=O)O[C@@H]3COP(=O)(S)O[C@H]3C[C@H](n4cc(C)c(=O)[nH]c4=O)O[C@@H]3CO)O2)c(=O)[nH]c1=O` (some centres undefined), for which the Activity was 14.2 ng/mL in experiment [1]; 109 ng/mL in [2]; 0.02 ng/mL in experiment [3]; 0.29 ng/mL in [4]; 0.3 ng/mL in experiment [5]; 0.89 ng/mL in [6]. Further, the Activity was 0.21 ng/mL in experiment [7]; 0.05 ng/mL in [8]; 2.45 ng/mL in [9]; 0.01 ng/mL in experiment [10]; 0.25 ng/mL in experiment [11]; 9.5 ng/mL in experiment [12]. In [13], the Activity entry was “Dose-dependent effect”. Further, the outcome in [14] was Active.
